Measured values from PMC2791411 (Biochemistry, 2009).

Key:
[1] = target: T1, hDAO (human diamine oxidase) (Homo sapiens, UniProt P19801); test: Inhibition of hDAO putrescine oxidation; assay type: biochemical; details: for Mode of Inhibition: hDAO, putrescine oxidation, global nonlinear regression
T1 sequence (P19801 20-751): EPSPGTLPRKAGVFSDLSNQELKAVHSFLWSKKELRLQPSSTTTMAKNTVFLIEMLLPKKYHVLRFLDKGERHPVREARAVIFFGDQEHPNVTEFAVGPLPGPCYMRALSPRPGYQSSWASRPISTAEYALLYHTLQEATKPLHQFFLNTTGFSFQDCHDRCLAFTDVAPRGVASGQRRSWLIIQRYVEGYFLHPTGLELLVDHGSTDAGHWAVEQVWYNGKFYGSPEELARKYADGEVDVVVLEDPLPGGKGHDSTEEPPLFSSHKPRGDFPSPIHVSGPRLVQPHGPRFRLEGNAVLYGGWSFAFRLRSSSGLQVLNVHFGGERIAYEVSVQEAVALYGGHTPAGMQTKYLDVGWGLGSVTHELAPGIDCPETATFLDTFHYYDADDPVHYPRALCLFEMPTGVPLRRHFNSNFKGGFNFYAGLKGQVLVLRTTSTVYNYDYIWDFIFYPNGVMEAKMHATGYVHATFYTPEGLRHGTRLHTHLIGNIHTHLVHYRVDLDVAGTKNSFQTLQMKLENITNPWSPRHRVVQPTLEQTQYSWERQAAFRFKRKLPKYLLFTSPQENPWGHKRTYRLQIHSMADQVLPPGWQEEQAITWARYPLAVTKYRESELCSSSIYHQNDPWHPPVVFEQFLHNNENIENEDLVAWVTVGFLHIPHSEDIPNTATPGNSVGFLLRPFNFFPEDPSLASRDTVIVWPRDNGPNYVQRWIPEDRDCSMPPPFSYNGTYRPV

[2] = target: T2, hVAP-1 (Homo sapiens, UniProt Q16853); test: Inhibition of hVAP-1 amine oxidase activity; assay type: biochemical; details: for Mode of Inhibition: hVAP-1
T2 sequence (Q16853 1-763): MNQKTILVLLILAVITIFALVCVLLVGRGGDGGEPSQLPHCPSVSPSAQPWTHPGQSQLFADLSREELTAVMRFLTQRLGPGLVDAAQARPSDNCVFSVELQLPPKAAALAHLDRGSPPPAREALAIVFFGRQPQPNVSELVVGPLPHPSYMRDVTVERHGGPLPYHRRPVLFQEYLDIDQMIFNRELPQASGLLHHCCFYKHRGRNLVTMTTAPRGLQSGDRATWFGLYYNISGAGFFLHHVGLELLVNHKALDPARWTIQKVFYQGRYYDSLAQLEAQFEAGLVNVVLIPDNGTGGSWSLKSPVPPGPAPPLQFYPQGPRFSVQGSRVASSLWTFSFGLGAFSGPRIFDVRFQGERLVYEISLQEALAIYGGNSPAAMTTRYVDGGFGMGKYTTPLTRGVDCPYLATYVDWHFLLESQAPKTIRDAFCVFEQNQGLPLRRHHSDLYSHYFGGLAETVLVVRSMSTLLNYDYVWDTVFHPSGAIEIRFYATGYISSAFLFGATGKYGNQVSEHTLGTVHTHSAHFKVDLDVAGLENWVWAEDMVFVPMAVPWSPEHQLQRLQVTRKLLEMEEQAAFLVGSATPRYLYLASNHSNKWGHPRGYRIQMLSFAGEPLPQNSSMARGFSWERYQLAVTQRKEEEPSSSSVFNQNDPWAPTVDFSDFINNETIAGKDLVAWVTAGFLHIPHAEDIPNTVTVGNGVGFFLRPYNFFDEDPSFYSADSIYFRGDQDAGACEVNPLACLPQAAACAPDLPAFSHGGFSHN
Summary of the method: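 Purified human VAP-1 was supplied as a gift. Activity was followed as benzaldehyde production at 250 nm over 5 min (ε 12,800 M⁻¹cm⁻¹) in 100 mM potassium phosphate, pH 7.2, at 37 °C, with and without test compound. Ki and mode came from global nonlinear regression, choosing the best-fitting competitive, uncompetitive, noncompetitive or mixed model.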

[3] = patients, intravenous treatment; ref [59], [73], [79]–[81]; cited from earlier work
[4] = AIDS patients under pentamidine treatment; ref [72]–[78]; cited from earlier work

| SMILES | inhibition of hDAO, in words [1] | Mode of Inhibition [1] | Ki [1] | also measured |
| --- | --- | --- | --- | --- |
| N=C(N)c1ccc(N=NNc2ccc(C(=N)N)cc2)cc1 [Berenil, 1,3-bis(4’-amidinophenyl)triazene] | very potent inhibitors | Mixed |  | Mode of Inhibition ([1]; listed as berenil): mixed type/partial competitive inhibition |
| CN/C(=N/CCSCc1nc[nH]c1C)NC#N [Cimetidine] |  | Mixed | 90 ± 14 µM |  |
| Clc1cccc(Cl)c1N=C1NCCN1 [Clonidine] | weak inhibitor | Mixed | 100 ± 8 µM |  |
| NNC(=O)c1ccncc1 [Isoniazid] |  | purely noncompetitive | 970 ± 50 µM |  |
| N=C(N)c1ccc(OCCCCCOc2ccc(C(=N)N)cc2)cc1 [Pentamidine, 1,5-bis(4-amidinophenoxy)pentane] | very potent inhibitors | mixed type/partial competitive inhibition |  | Ki [2]: 1.1 ± 0.04 µM; Mode of Inhibition [2]: Noncompetitive; Mode of Inhibition ([2]; listed as pentamidine): purely noncompetitive; Plasma concentration, lower end of range [3]: 25 ng/mL; Plasma concentration, lower end of range (molar) [3]: 43 nM; Plasma concentration, upper end of range [3]: 1.4 g/mL; Plasma concentration, upper end of range (molar) [3]: 2300 nM; AIDS patients with adverse side effects [4]: at least 70% |
| NCCCCN [putrescine, 1,4-diaminobutane] |  |  | 2270 ± 140 µM |  |
